In brackets after ≈: the same amount, converted by molar mass. Activity calls are given as the source filed them. The rule behind the calls is not given here.

For data set [1], the target named is T1, Alternative oxidase, mitochondrial (Trypanosoma brucei brucei, UniProt Q26710). As to the kind of experiment: Binding affinity to recombinant Trypanosoma brucei brucei 427 alternative oxidase expressed in Escherichia coli BL21 cells using ubiquinol-1 as substrate by spectrophotometric method.
Data set [2] deals with Trypanosoma brucei brucei. As to the kind of experiment: Antiparasitic activity against bloodstream trypomastigote stage of wild type Trypanosoma brucei brucei Lister 427 after 48 hrs by resazurin dye based fluorescence assay. In kind it is functional, organism-based. The conditions noted are these: Lister 427, 48 h. The procedure, abridged: (§1)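 Bloodstream trypomastigotes of T. b. brucei s427 (wild type) were tested, both with and without glycerol. EC50 values are the mean of 3 experiments ± SEM.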
On the technique in general: Resazurin is reduced to fluorescent resorufin, in cell work by metabolically active cells.

Data set [3] concerns Trypanosoma brucei brucei. Nature of the data set: Antiparasitic activity against bloodstream trypomastigote stage of wild type Trypanosoma brucei brucei Lister 427 after 48 hrs in presence of glycerol by resazurin dye based fluorescence assay. In kind it is functional. Particulars: Lister 427, 48 h. The procedure, abridged: as §1
Data set [4] has as its system Trypanosoma brucei brucei. As to the kind of experiment: Resistance factor, ratio of EC50 for diminazene, pentamidine and melaminophenyl arsenical-resistant bloodstream trypomastigote stage of Trypanosoma brucei brucei B48 harboring TbAT1 deletions to EC50 for bloodstream trypomastigote stage of wild-type Trypanosoma brucei brucei Lister 427. Format: functional.
The nature of data set [5]: Dissociation constant, pKa of the compound. In kind it is physicochemical.
Data set [6] has as its target T1, Alternative oxidase, mitochondrial. Nature of the data set: Inhibition of recombinant Trypanosoma brucei brucei alternative oxidase using ubiquinol-1 as substrate incubated for 2 mins followed by substrate addition by spectrophotometric method. The gist of the method: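 The assay measured inhibition of the ubiquinol oxidase activity of purified recombinant ∆MTS-TAO from T. b. brucei.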

In data set [7] the test system is Trypanosoma brucei brucei. As to the kind of experiment: Antiparasitic activity against bloodstream trypomastigote stage of wild type Trypanosoma brucei brucei Lister 427 at 100 uM after 48 hrs by resazurin dye based fluorescence assay. Format: functional, organism-based.
Data set [8] is described as follows: Cytotoxicity against HEK293T cells after 30 hrs by resazurin dye based fluorescence assay. Format: cell-based, HEK-293T. The conditions noted are these: human. The gist of the method:
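Cytotoxicity was measured on human embryonic kidney (HEK) cells and reported as CC50. Values are the mean of 3 experiments ± SEM.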

The nature of data set [9]: Selectivity index, ratio of CC50 for HEK293T cells to EC50 for pentamidine-resistant bloodstream trypomastigote stage of Trypanosoma brucei brucei harboring AQP1 to 3 deletions. The conditions noted are these: human; read-out: Ratio CC50/EC50. Format: toxicity.
In data set [10] the test system is Trypanosoma brucei brucei. Nature of the data set: Resistant factor, ratio of EC50 for bloodstream trypomastigote stage of wild-type Trypanosoma brucei brucei Lister 427 assessed as inhibition of respiration in presence of glycerol to EC50 for bloodstream trypomastigote stage of wild-type Trypanosoma brucei brucei Lister 427 assessed as inhibition of respiration in absence of glycerol. In kind it is functional.

A short description of data set [11]: Selectivity index, ratio of CC50 for HEK293T cells to EC50 for bloodstream trypomastigote stage of wild type Trypanosoma brucei brucei Lister 427. Format: toxicity. The conditions noted are these: human; read-out: Ratio CC50/EC50. The gist of the method: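 The selectivity index was calculated as CC50 in HEK cells divided by EC50 against wild-type T. b. brucei s427 bloodstream trypomastigotes.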

T1 sequence (Q26710 whole entry): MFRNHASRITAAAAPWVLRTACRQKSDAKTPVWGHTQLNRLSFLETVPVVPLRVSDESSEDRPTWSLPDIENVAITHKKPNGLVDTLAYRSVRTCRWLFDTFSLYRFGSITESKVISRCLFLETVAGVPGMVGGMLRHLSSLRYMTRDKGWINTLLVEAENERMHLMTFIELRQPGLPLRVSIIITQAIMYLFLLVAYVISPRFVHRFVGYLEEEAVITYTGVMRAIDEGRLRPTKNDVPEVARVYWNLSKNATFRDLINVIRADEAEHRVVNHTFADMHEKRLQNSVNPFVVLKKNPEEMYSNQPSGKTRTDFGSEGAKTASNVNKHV

What is called Ki is the dissociation constant of the complex between target and ligand, obtained from inhibition or displacement. `CC(C)=CCOc1ccc(C(=O)O)c(O)c1`: the Ki in data set [1] is 5000 nM.
By MIC is commonly meant the least concentration at which growth counts as inhibited. `C/C(=C\Cc1c(O)c(Cl)c(C)c(C=O)c1O)CC/C=C(\C)[C@@H]1CC(=O)C(C)(C)O1` [ASCOFURANONE]: the MIC amounted to 250 µM (≈ 105 µg/mL) in data set [2] and 0.03 µM in data set [3].
One may read the pKa as the negative logarithm of the acid dissociation constant. One may read the IC50 as the concentration that inhibits the measured activity by half. As to `C/C(=C\CO)CC/C=C(\C)COc1ccc(C(=O)O)c(O)c1`, the “Ratio EC50” value in [4] was less than 1. This compound also showed a pKa in data set [5] of less than 5. In [6], the IC50 was 2100 nM. The outcome in [7] was inactive.
The EC50 is the concentration giving half of the maximal effect. Lower therefore signals greater potency. For orientation: CC50 means the concentration that lowers cell viability or growth by half. Read a low CC50 as greater toxicity to the cells. Take `Cc1cc(OCCCCCCCCCCCCC[P+](c2ccccc2)(c2ccccc2)c2ccccc2)cc(O)c1C(=O)O.[Br-]`: it took 13 nM to reach a half-maximal effect in data set [2] (EC50). Further, the “Ratio EC50” value in [4] and in [10] was less than 1 each time. The half-inhibitory concentration (IC50) in [6] came out at 4.2 nM. Moreover, the midpoint of cytotoxicity in [8], the CC50 at 30 h, lay at 830 nM. Moreover, the selectivity ratio in data set [9] stood at 230; in data set [11], 64.

(Values after ChEMBL document CHEMBL4196235, “SAR of 4-Alkoxybenzoic Acid Inhibitors of the Trypanosome Alternative Oxidase” (ACS Med Chem Lett, 2018).)
